Screens from PubChem BioAssay.
Only a selection was taken, and hits are over-represented in it overall.
Fh CTSL1 inh = blocks F. hepatica cathepsin L1 in PFM18AAP counter-screen; recombinant F. hepatica cathepsin L1, Z-Leu-Arg-MCA fluorescence; inhibition, % at 5.96 µM; 300,000 tested, 0.49% active;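 active = inhibition above the mean of all tested compounds plus 3 SD, set per screening campaign, cut at about 17% in these data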
UCH37 inh = inhibitors of human deubiquitinating enzyme UCH37; purified proteasome/UCH37, Ub-AMC cleavage fluorescence; inhibition, % (concentration not given with the values); 330,000 tested, 0.33% active; AID 588478;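 active = mean inhibition over replicate wells above about 20%, limit read from the data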
Target sequence (Q9Y5K5 whole entry, looked up): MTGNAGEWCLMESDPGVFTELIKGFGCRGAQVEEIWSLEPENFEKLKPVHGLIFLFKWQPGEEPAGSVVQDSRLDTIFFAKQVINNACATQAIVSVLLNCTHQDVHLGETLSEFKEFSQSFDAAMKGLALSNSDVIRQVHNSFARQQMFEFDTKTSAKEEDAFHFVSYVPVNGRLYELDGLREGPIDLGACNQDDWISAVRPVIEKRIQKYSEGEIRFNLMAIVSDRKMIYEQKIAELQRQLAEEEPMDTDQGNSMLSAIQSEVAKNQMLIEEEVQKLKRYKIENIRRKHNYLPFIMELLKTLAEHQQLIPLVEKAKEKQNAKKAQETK
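Schedule: 30 min plus 25 min, room temperature / Material: human UCH37 within purified proteasomes / Technique: AMC fluorescence intensity at 355/460 nm / Buffer or medium: pH 7.4 Tris-HCl (50 mM) with ovalbumin, ATP-MgCl2, DTT / Controls: wells without proteasome as full block, compound-free enzyme plus substrate as uninhibited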
UPR XBP1 act = activators of adaptive arm of unfolded protein response (XBP1). CHO-XBP1 luciferase reporter, IRE1-XBP1 UPR activation, luminescence; percent of tunicamycin response, DMSO as zero. 330,000 tested, 0.33% active. activation, % at 20 µM. AID 463104;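 active = versus positive control, 20 µM dose yields 30% or more activation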
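Material: CHO-XBP1 cells stably carrying IRE1-XBP1-driven luciferase reporter | Medium: F12 with 10% serum | Compound dosing: 20 µM single concentration, DMSO 1% | Incubation: Overnight seeding at 37 °C, 6 h compound treatment at 37 °C | Detection: Steady-Glo luminescence read | Read-out basis: % activation of reporter signal versus tunicamycin and DMSO controls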
CHOP inh = CHOP inhibition in unfolded protein response. CHO-K1 CHOP-promoter luciferase, tunicamycin-induced, 15-18 h. inhibition, % at 10 µM. 220,000 tested, 3.8% active;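 active = compounds that reduced the stress-induced luciferase reporter signal by more than about 70% of percent inhibition, limit read from the data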
UPR CHOP act = apoptotic UPR (CHOP) activation | AID 449763 | 330,000 tested, 0.34% active | activation, % at 10 µM | CHO-CHOP luciferase reporter, luminescence; percent of tunicamycin response over DMSO baseline;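 active = at 10 µM dose, activation of 40% or more, normalized to positive control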
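System: CHO-CHOP luciferase reporter cell line; amount: 500 cells/well; buffer or medium: F12 medium containing 10% fetal bovine serum; incubation: 6 h compound exposure at 37 °C after overnight seeding; measured by: luciferase luminescence after 10 min with Steady-Glo reagent; evaluation: % reporter activation, DMSO baseline versus tunicamycin full activation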
A number is an active result; i = inactive; nt = no result given.

SMILES	Fh CTSL1 inh	UCH37 inh	UPR XBP1 act	CHOP inh	UPR CHOP act
Cc1ccccc1N=Nc1c(C)[nH]n(-c2ccccc2)c1=O	nt	i	nt	i	nt
COc1ccc(N2CCN(C(=O)c3ccc(C(C)(C)C)cc3)CC2)cc1	i	i	i	84.5	i
Cc1ccc(NC(=O)C2CCCN(S(=O)(=O)c3c(C)noc3/C=C/N(C)C)C2)cc1F (stereo unspecified)	17	i	i	i	i
COc1cc([N+](=O)[O-])cc(C=NNC(=O)Cn2nc(C)cc2C)c1O	nt	i	nt	nt	nt
CC(CC(=O)Nc1ccc(Cl)cc1Cl)=NNC(=O)c1ccco1	nt	i	nt	nt	nt
CC(=O)c1c(C(C)=O)c(C)n(-c2nc(-c3ccc(C)c(C)c3)c(C)s2)c1C	i	i	i	76	i
O=C(Cc1cccc2ccccc12)NN=Cc1ccc(F)cc1	nt	i	nt	nt	nt
Cc1c(C(Cc2ccccc2)=NO)c2ccccc2n1C	nt	i	nt	nt	nt
Cc1cc(Br)ccc1OCC(=O)N(Cc1nc(-c2ccccc2)no1)C(C)C	i	i	i	95	i
O=C(CCCOc1ccc(Cl)cc1Cl)N/N=C/c1ccccc1	i	nt	i	i	i
Cc1cc(C)c(COCc2cc(C=NO)c(C)cc2C)cc1C=NO	nt	i	nt	nt	nt
O=C1c2ccccc2C(=O)C1c1ccnc2ccccc12	i	i	i	83	i
C=CCc1cccc(C=NNC(=O)COc2ccc(-n3cnnn3)cc2)c1O	nt	i	nt	nt	nt
O=c1[nH]c(CSc2nc3ccccc3s2)nc2ccccc12	i	i	i	i	i
CN(c1ccc(O)cc1)c1nc(-c2ccccc2)cs1	i	i	nt	89.7	nt
C/C(=N/Nc1nc(C)c(C)s1)c1cccc([N+](=O)[O-])c1	89.6	nt	i	nt	i
Cn1c(CSCc2ccc(Cl)cc2Cl)n[nH]c1=S	i	i	i	i	i
CCOC(=O)N1CCN(S(=O)(=O)c2ccc(C(=O)Nc3nc4ccc(F)cc4s3)cc2)CC1	i	i	i	84.1	i
CCn1cc(C(=O)O)c(=O)c2cc(F)c(N3CCN(C(=S)NC(=O)c4ccc(Br)cc4)CC3)cc21	i	nt	i	73.2	i
CCOc1ccc(-n2c(=O)c3c4c(sc3n(CC(=O)NCc3ccco3)c2=O)CCC4)cc1	i	i	i	70.3	i
Cc1occc1C(=O)NN=C/C=C\c1ccccc1[N+](=O)[O-]	nt	i	nt	nt	nt
c1ccc2sc(N3CCOCC3)nc2c1	i	i	i	i	i
O=C(CSc1cc(Cl)ccc1Cl)NCC(=O)Nc1ccc(F)c(F)c1F	17.9	nt	i	71.6	i
O=[N+]([O-])c1ccccc1N=Nc1ccc(O)cc1O	nt	21	nt	nt	nt
Nc1ccc2nc(-c3ccc(N)c(Cl)c3)[nH]c2c1	i	i	i	i	i
SMILES	Fh CTSL1 inh	UCH37 inh	UPR XBP1 act	CHOP inh	UPR CHOP act
Oc1ccc(C=NNc2cc(N3CCCC3)nc(N3CCCC3)n2)cc1	nt	i	nt	nt	nt
CSc1ccc(C=NNc2nc(C)cc(C)n2)cc1	nt	i	nt	nt	nt
Clc1nc(Nc2ccc(N3CCOCC3)cc2)c2ccccc2n1	i	i	i	i	i
Nc1ccc(-c2nc3c(Cl)cc(N)cc3[nH]2)cc1	i	i	i	88	i
O=C1O/C(=C/c2ccccc2)N=C1c1ccccc1	i	i	i	87.2	i
COc1ccccc1C=NNC(=O)c1ccc(C)nc1	nt	i	nt	nt	nt
CN(C)N=C/C=C1\CCC/C(=C/c2cccs2)C1=O	nt	i	nt	nt	nt
O=C(CNC(=O)c1ccccc1)NN=Cc1ccc([N+](=O)[O-])s1	nt	i	nt	nt	nt
O=C(NNC(=O)c1cc2cc3ccccc3nc2s1)c1ccc(F)cc1	i	nt	i	89	i
CC(=NOCC(=O)Nc1ccc(C)cc1C)c1cccs1	nt	i	nt	nt	nt
CC(C)c1nc(Cl)c(C#N)c2c1CCCC2	i	i	i	85	i
COc1cccc(C=NNC(=O)CN2C(=O)NC3NC(=O)NC32)c1 (stereo unspecified)	nt	i	nt	nt	nt
Cc1ccc(C=NNC(=O)c2ccc(NC(=O)c3ccc(Cl)cc3)cc2)o1	nt	i	nt	nt	nt
Cc1cc(N2CCN(C(=O)c3ccco3)CC2)n2nc(-c3cccc(Cl)c3)cc2n1	i	i	i	96	i
COCCNC(=O)c1cnn2c1NC(c1ccco1)CC2C(F)(F)F (stereo unspecified)	i	i	i	i	i
C(=N\N1CCN(Cc2ccccc2)CC1)/c1ccc(-c2ccccc2)cc1	17	nt	i	i	i
Cc1nc(N2CCN(C)CC2)c2sc(=S)n(C)c2n1	i	i	i	74	i
CC(C)(CNC(=O)CON=C1C=C2CCC3C(C(O)C[C@@]4(C)C3CC[C@]4(O)C(=O)CO)[C@@]2(C)CC1)C(O)C(=O)O (stereo partly specified)	nt	i	nt	nt	nt
CCCNC(=O)Cn1c(=O)/c(=C\c2ccc(-c3cccc([N+](=O)[O-])c3)o2)s/c1=C\C(=O)C(C)(C)C	18	nt	i	i	i
CCCCNc1c2c3c(cccc3n(C)c1=O)C(=O)c1ccccc1-2	i	i	i	81.8	i
COC(=O)[C@@]1(Cc2ccc(OC)cc2)[C@@H]2C(=CC(=O)[C@H]2CC(=O)C(=O)N(C)C)CN1C(=O)c1ccccc1	i	i	i	i	i
O=C(O)c1cccc(N/N=C/c2cccs2)c1	i	nt	i	84.4	i
CCc1nnc(NC(=O)c2cccc(S(=O)(=O)N3CCc4ccccc43)c2)s1	i	i	i	i	i
O=C(NN=Cc1ccccn1)c1cc(-c2ccc(Cl)s2)[nH]n1	nt	i	nt	nt	nt
COc1ccc2c(c1OC)C(=O)OC2Nc1nc(-c2cc3cc(Br)ccc3oc2=O)cs1 (stereo unspecified)	i	i	i	71	i
CCN(CCCNC(=O)CN1C(=O)COc2ccccc21)c1ccccc1	i	i	i	i	i
Cn1c2c(c3ccccc31)CCC2=NO	nt	i	nt	nt	nt
